Measured values taken from ChEMBL document CHEMBL3875168, “Synthesis and apoptosis inducing studies of triazole linked 3-benzylidene isatin derivatives” (Eur J Med Chem, 2016).
The source made the active and inactive calls. The calls are words filed in the database; no cut-off is given here.

Key:
DU-145 [1] = experiment: Induction of apoptosis in human DU145 cells assessed as late apoptotic cells at 1.25 uM after 24 hrs by Annexin V-FITC/propidium iodide staining based flow cytometry (reference value: 5.4%); type: functional
[2] = Cytotoxicity against human RWPE1 cells assessed as cell growth inhibition after 48 hrs by MTT assay; type: toxicity, cell-based, RWPE-1
DU-145 [3] = experiment: Induction of apoptosis in human DU145 cells assessed as late apoptotic cells at 5 uM after 24 hrs by Annexin V-FITC/propidium iodide staining based flow cytometry (reference value: 5.4%); type: functional
DU-145 [4] = experiment: Induction of apoptosis in human DU145 cells assessed as early apoptotic cells at 1.25 uM after 24 hrs by Annexin V-FITC/propidium iodide staining based flow cytometry (reference value: 2.14%); type: functional
DU-145 [5] = experiment: Induction of apoptosis in human DU145 cells assessed as increase in necrotic cells after 24 hrs by Annexin V-FITC/propidium iodide staining based flow cytometry; type: functional, cell-based
DU-145 [6] = experiment: Induction of apoptosis in human DU145 cells assessed as viable cells at 1.25 uM after 24 hrs by Annexin V-FITC/propidium iodide staining based flow cytometry (reference value: 90.32%); type: functional; details: DU-145, 24 h, read-out: Activity
[7] = Cell cycle arrest in human DU145 cells assessed as accumulation at G2/M phase at 2.5 uM after 24 hrs by propidium iodide staining-based flow cytometry (reference value: 29.66%); type: functional; details: DU-145
Method in brief: (§1)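 Compound given to DU145 at 2.5 and 5.0 μM for 24 h alongside untreated cells. Cells harvested, PBS-washed, fixed in ice-cold 70% ethanol, then stained 30 min at 37 °C in the dark with propidium iodide (50 μg/mL) plus RNase A (20 μg/mL) in 0.1% Triton X-100. About 10000 events per sample read by flow cytometry; a representative of three independent experiments is shown.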

[8] = Cytotoxicity against human PC3 cells assessed as cell growth inhibition after 48 hrs by MTT assay; type: functional, cell-based; details: PC-3, 48 h
Method in brief: (§2)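 Cell lines (NCCS) grown in DMEM or RPMI with 10% FBS and antibiotic-antimycotic at 37 °C, 5% CO2, 90% humidity. Cells seeded at 3-5×10^3 per well, treated 48 h with serial dilutions in medium beside vehicle control. Medium replaced with MTT (0.5 mg/mL) for 4 h, absorbance read at 570 nm. IC50 taken from concentration-response curves; sunitinib served as reference.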

[9] = Cell cycle arrest in human DU145 cells assessed as accumulation at G0/G1 phase at 2.5 uM after 24 hrs by propidium iodide staining-based flow cytometry (reference value: 62.81%); type: functional; details: DU-145; method in brief: as §1
DU-145 [10] = experiment: Induction of morphological changes in human DU145 cells assessed as apoptotic body formation at 1.25 to 5 uM after 48 hrs by acridine orange/ethidium bromide-dual staining based fluorescence microscopic method; type: functional, cell-based
Method in brief: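 DU145 plated at 1×10^6 cells/mL, treated at several concentrations and kept 48 h at 37 °C in 5% CO2. Equal volumes of acridine orange and ethidium bromide (10 μg/mL) added, and cells imaged within 10 min by fluorescence microscopy (excitation 488 nm, emission 550 nm) at 200x.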

DU-145 [11] = experiment: Induction of apoptosis in human DU145 cells assessed as early apoptotic cells at 5 uM after 24 hrs by Annexin V-FITC/propidium iodide staining based flow cytometry (reference value: 2.14%; type: functional
[12] = Cell cycle arrest in human DU145 cells assessed as accumulation at sub G1 phase at 2.5 uM after 24 hrs by propidium iodide staining-based flow cytometry (reference value: 0.65%); type: functional; details: DU-145; method in brief: as §1
DU-145 [13] = experiment: Induction of mitochondrial membrane potential loss in human DU145 cells at 2.5 uM after 24 hrs by flow cytometry (reference value: 5.39%); type: functional
DU-145 [14] = experiment: Induction of mitochondrial membrane potential loss in human DU145 cells after 24 hrs by flow cytometry; type: functional, cell-based
[15] = Cell cycle arrest in human DU145 cells assessed as accumulation at S phase at 2.5 uM after 24 hrs by propidium iodide staining-based flow cytometry (reference value: 10.3%); type: functional; details: DU-145; method in brief: as §1
DU-145 [16] = experiment: Induction of apoptosis in human DU145 cells assessed as early apoptotic cells at 2.5 uM after 24 hrs by Annexin V-FITC/propidium iodide staining based flow cytometry (reference value: 2.14%); type: functional
DU-145 [17] = experiment: Induction of apoptosis in human DU145 cells assessed as condensation of nucleus at 2.5 to 5 uM after 48 hrs by DAPI staining based fluorescence microscopic method; type: functional, cell-based
Method in brief: (§3)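 DU145 treated for 48 h, PBS-washed, permeabilized with 0.1% Tween 20 for 10 min and stained with 1 μM DAPI. Nuclear morphology of control and treated cells viewed by fluorescence microscopy (excitation 359 nm, emission 461 nm) at 200x.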

DU-145 [18] = experiment: Induction of apoptosis in human DU145 cells assessed as formation of fragmented nuclei at 2.5 to 5 uM after 48 hrs by DAPI staining based fluorescence microscopic method; type: functional, cell-based; method in brief: as §3
[19] = Cell cycle arrest in human DU145 cells assessed as accumulation at S phase at 5 uM after 24 hrs by propidium iodide staining-based flow cytometry (reference value: 10.3%); type: functional; details: DU-145; method in brief: as §1
DU-145 [20] = experiment: Induction of apoptosis in human DU145 cells assessed as increase in cytochrome c level after 48 hrs by Western blot analysis; type: functional, cell-based
DU-145 [21] = experiment: Induction of apoptosis in human DU145 cells assessed as viable cells at 5 uM after 24 hrs by Annexin V-FITC/propidium iodide staining based flow cytometry (reference value: 90.32%); type: functional; details: DU-145, 24 h, read-out: Activity
DU-145 [22] = experiment: Induction of apoptosis in human DU145 cells assessed as necrotic cells at 5 uM after 24 hrs by Annexin V-FITC/propidium iodide staining based flow cytometry (reference value: 2.14%); type: functional
DU-145 [23] = experiment: Induction of apoptosis in human DU145 cells assessed as increase in Bax level after 48 hrs by Western blot analysis; type: functional, cell-based
[24] = Cell cycle arrest in human DU145 cells assessed as accumulation at sub G1 phase at 5 uM after 24 hrs by propidium iodide staining-based flow cytometry (reference value: 0.65%); type: functional; details: DU-145; method in brief: as §1
[25] = Cytotoxicity against human BT549 cells assessed as cell growth inhibition after 48 hrs by MTT assay; type: functional, cell-based; details: BT-549, 48 h; method in brief: as §2
[26] = Cytotoxicity against human DU145 cells assessed as cell growth inhibition after 48 hrs by MTT assay; type: functional, cell-based; details: DU-145, 48 h; method in brief: as §2
DU-145 [27] = experiment: Induction of apoptosis in human DU145 cells after 24 hrs by Annexin V-FITC/propidium iodide staining based flow cytometry; type: functional, cell-based
[28] = Cell cycle arrest in human DU145 cells assessed as accumulation at G2/M phase at 5 uM after 24 hrs by propidium iodide staining-based flow cytometry (reference value: 29.66%); type: functional; details: DU-145; method in brief: as §1
DU-145 [29] = experiment: Induction of apoptosis in human DU145 cells assessed as decrease in Bcl2 level after 48 hrs by Western blot analysis; type: functional, cell-based
[30] = Cytotoxicity against human HeLa cells assessed as cell growth inhibition after 48 hrs by MTT assay; type: functional, cell-based; method in brief: as §2
DU-145 [31] = experiment: Induction of apoptosis in human DU145 cells assessed as increase in intracellular reactive oxygen species after 6 hrs by DCFDA dye based spectrofluorometer; type: functional, cell-based
DU-145 [32] = experiment: Induction of apoptosis in human DU145 cells assessed as necrotic cells at 2.5 uM after 24 hrs by Annexin V-FITC/propidium iodide staining based flow cytometry (reference value: 2.14%); type: functional

O=C1Nc2ccc(C(c3ccccc3)c3ccccc3)cc2/C1=C/c1cccc(OCc2cn(Cc3ccccc3)nn2)c1
Activity (DU-145 [1]): 9.11% | IC50 at 48 h [2]: 21.4 µM | Activity (DU-145 [3]): 25% | Activity (DU-145 [4]): 12.6% | Activity (DU-145 [5]): Dose-dependent effect | viability at 1.25 µM (DU-145 [6]): 76.5% | Activity [7]: 43.7% | IC50 [8]: 17.2 µM | Activity [9]: 14.8% | Activity (DU-145 [10]): Active | Activity (DU-145 [11]): 13.64% | Activity [12]: 27.6% | Activity (DU-145 [13]): 85.24% | Activity (DU-145 [14]): Dose-dependent effect | Activity [15]: 12.7% | Activity (DU-145 [16]): 18.05% | Activity (DU-145 [17]): Active | Activity (DU-145 [18]): Active | Activity [19]: 22.5% | Activity (DU-145 [20]): Active | viability at 5 µM (DU-145 [21]): 45.9% | Activity (DU-145 [22]): 15.46% | Activity (DU-145 [23]): Active | Activity [24]: 18.3% | IC50 [25]: 15.8 µM | IC50 [26]: 3.7 µM | Activity (DU-145 [27]): Dose-dependent effect | Activity [28]: 48% | Activity (DU-145 [29]): Active | IC50 [30]: 4.28 µM | Activity (DU-145 [31]): Dose-dependent effect | Activity (DU-145 [32]): 4.41%
